Source: PubChem (several laboratories)
Rows were chosen to be rich in hits. Some 1.8% of all compounds tested hit in one or more screens of this group.
NR2E3 ag-1: activates human NR2E3 receptor. CHO-S Gal4-NCOR/VP16-NR2E3 two-hybrid, luciferase. 0.35% of 360,000 active. inhibition of corepressor binding, % at 3.98 µM;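 active = inhibition above the mean of all tested compounds plus 3 SD, cut at about 70% in these data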;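 also: 0% = DMSO with NR2E3 transfected cells and 100% = cells lacking NR2E3 construct; higher means lower luciferase signal from less NR2E3 corepressor binding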
Target sequence (Q9Y5X4 whole entry, looked up, the tested form may be a part): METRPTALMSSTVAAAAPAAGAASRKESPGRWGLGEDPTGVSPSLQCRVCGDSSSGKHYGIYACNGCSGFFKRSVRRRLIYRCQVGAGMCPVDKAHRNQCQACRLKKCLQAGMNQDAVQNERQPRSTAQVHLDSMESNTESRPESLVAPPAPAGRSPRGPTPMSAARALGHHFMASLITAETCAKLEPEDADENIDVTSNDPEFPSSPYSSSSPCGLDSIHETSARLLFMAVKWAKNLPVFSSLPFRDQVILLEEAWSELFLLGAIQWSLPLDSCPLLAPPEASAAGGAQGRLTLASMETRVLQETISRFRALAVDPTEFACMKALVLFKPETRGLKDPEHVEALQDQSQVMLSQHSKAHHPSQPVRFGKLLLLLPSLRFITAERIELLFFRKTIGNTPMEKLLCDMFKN
697 NFkB inh: lowers PMA/ionomycin-induced NF-kB signal in 697 B cells. 697 B-cell NF-kB luciferase reporter, 16 h. inhibition, % at 4 µM. 0.33% of 330,000 active. AID 435022; in the data active = inhibition above about 35%
Gli-Sufu block: Gli-Sufu pathway antagonism; 0.74% of 340,000 active; inhibition, % at 5 µM; AID 588413; Sufu-KO-LIGHT fibroblasts, Gli luciferase reporter luminescence;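 active = inhibition above about 55%, limit read from the data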;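 also: 0% = DMSO-treated cells and 100% = wells with medium but no cells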
GalR3 antagonist: human GalR3 antagonism; HEK293 GalR3-CNG cAMP membrane potential fluorescence; galR3 body fused to GalR1 C-terminus; inhibition, % at 3 µM; 0.44% of 360,000 active;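 active = inhibition above the screen-wide average plus 3 SD, cut at about 13% in these data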;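 also: forskolin and galanin both at EC90 stimulate the cells; cAMP rise reported by CNG channel membrane potential dye signal; 0% = forskolin plus galanin with DMSO and 100% = forskolin alone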
Target sequence (O60755 1-299 limits assumed): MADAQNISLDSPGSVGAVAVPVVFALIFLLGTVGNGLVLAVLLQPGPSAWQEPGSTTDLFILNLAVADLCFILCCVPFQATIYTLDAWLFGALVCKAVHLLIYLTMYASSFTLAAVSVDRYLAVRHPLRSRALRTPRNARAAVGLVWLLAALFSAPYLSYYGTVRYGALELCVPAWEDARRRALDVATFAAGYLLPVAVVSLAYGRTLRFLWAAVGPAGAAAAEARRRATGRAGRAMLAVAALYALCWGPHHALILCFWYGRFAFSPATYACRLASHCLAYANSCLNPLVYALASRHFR
Jurkat NFkB inh: lowers PMA/ionomycin-induced NF-kB signal in Jurkat cells. PMA/ionomycin-induced NF-kB luciferase reporter, luminescence. AID 435003. inhibition, % at 4 µM. 0.53% of 330,000 active; in the data active = inhibition above about 50%
NR2E3 ag-2: activates human photoreceptor nuclear receptor NR2E3 | Q9Y5X4 | GST-NR2E3/biotin-RetCOR TR-FRET, 1536-well | inhibition of corepressor binding, % at 4.78 µM | 0.12% of 320,000 active | AID 2300;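 active = percent inhibition above the cutoff of mean plus 3 SD of all tested compounds, set per screening campaign, cut at about 20% in these data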;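 also: 0% = DMSO wells and 100% = biotin wells as full block of FRET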
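System: GST-tagged NR2E3 plus biotinylated RetCOR corepressor; Amount: 1.35 nM GST-tagged NR2E3 final; Dosing: single nominal compound dose of 4.8 µM; Schedule: 5 h incubation at 4 °C; Technique: TR-FRET with europium anti-GST and streptavidin-D2, 340 nm excitation; Controls: biotin wells as high control, 0.6% DMSO wells as low control.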
NR2E3 ag conf: NR2E3 agonism confirmed in two-hybrid assay | shares compounds with NR2E3 ag-1 | CHO-S mammalian two-hybrid NR2E3-NCOR, luciferase luminescence | inhibition, % at 3.98 µM | 51% of 2,300 active;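 active = average inhibition above a cutoff equal to the mean inhibition of all tested compounds plus one SD, cut at about 70% in these data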;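 also: 0% = DMSO in NR2E3 cells and 100% = DMSO in cells lacking NR2E3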
GAL4-VP16 luc: reduces GAL4-VP16 reporter signal in NR2E3 counterscreen | shares compounds with NR2E3 ag-1 | CHO-S GAL4-VP16 luciferase reporter, luminescence | inhibition, % at 3.98 µM | 29% of 2,300 active;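 active = mean inhibition above a cutoff equal to the average over all tested compounds plus one standard deviation, cut at about 70% in these data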;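 also: luciferase from a UAS reporter driven by GAL4-VP16 transactivation; 0% = DMSO with VP16-transfected cells and 100% = DMSO with cells lacking VP16; higher means less reporter light so more repression of VP16 activity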
* marks the source's active call; other numbers are inactive results; · = no result shown.

SMILES	NR2E3 ag-1	697 NFkB inh	Gli-Sufu block	GalR3 antagonist	Jurkat NFkB inh	NR2E3 ag-2	NR2E3 ag conf	GAL4-VP16 luc
COc1ccc(CN2C[C@@]3(O)CC[C@@H](O)[C@@H](OC)[C@@H]3[C@@](C)(O)[C@@H]2CC=C(C)C)cc1	·	·	·	-8.0	·	·	·	·
O=C(C(=O)N1CCC(CNS(=O)(=O)c2ccc3ccccc3c2)CC1)c1cc2ccccc2o1	·	·	·	-6.3	·	·	·	·
Cc1cccc(-n2ncc3c2CCCC3NC(=O)c2cccs2)c1C (stereo not drawn)	17.4	·	·	-6.1	·	·	·	·
Cc1cc(C2C(C#N)=C(N)Oc3n[nH]c(C)c32)c(C)s1 (stereo not drawn)	-3.4	2.4	2.4	1.3	0.8	0.9	·	·
CSc1ccc(/C=C/C(=O)OCC(=O)NC2CC2)cc1	-12.3	-0.7	-3.9	-3.2	4.7	3.5	·	·
CCCCN(C(=O)c1ccc(NC2CC2)c([N+](=O)[O-])c1)c1c(N)n(CCCC)c(=O)[nH]c1=O	-29.9	12.7	8.2	-3.4	11.4	·	·	·
CCOc1ccc(/C(CCC(=O)O)=N/NC(=S)NCCc2ccccc2)cc1	52.6	4.1	-3.4	2.2	-0.3	0.7	-4.2	-2.1
Cc1c(CCCN)c2ccccc2n1Cc1ccccc1	49.8	1.5	5.4	-5.9	7.3	1.6	-4.2	4.1
C/C(=N\NC(=S)NCc1ccccc1)c1ccccc1	56.4	-29.7	-14.8	-0.7	-17.1	1.2	-35.7	-39.6
CC(C)c1nc(N2CCN(C(=O)c3ccco3)CC2)c(C#N)c2c1COC(C)(C)C2	-17.9	17.1	17.2	-3.2	-2.8	3.0	·	·
CC(C)c1ccc(Oc2cccc3c2S(=O)(=O)N([C@H](C)c2ccccc2)C[C@@H](COCc2ccccc2)O3)cc1	·	·	·	-6.5	·	·	·	·
CC(C)Nc1nc(NCCOc2ccccc2Cl)c2sc(-c3ccccc3)cc2n1	48.0	·	·	-8.4	·	·	17.7	14.1
CC(=O)NC(CC(=O)OCC(=O)c1c(N)n(CC(C)C)c(=O)n(C)c1=O)c1ccccc1 (stereo not drawn)	3.5	-11.1	34.5	-1.9	2.9	-0.6	·	·
O=Nc1ccccn1	·	·	·	-5.6	·	·	·	·
Cc1nc(NC(=O)c2ccco2)sc1C(=O)Nc1ccc(Br)cc1	53.8	12.8	1.8	·	-11.7	7.1	64.4	22.3
CCC1CCCCN1S(=O)(=O)c1ccc(C(=O)Nc2nnc(C3CC3)o2)cc1 (stereo not drawn)	6.4	-27.2	-3.9	-0.3	-2.1	6.3	·	·
COc1ccc(-c2nc3ccc([N+](=O)[O-])cc3[nH]2)cc1	-142.1	·	-81.8	-3.5	·	-0.4	·	·
Cc1csc(=O)n1CC(=O)OCC(=O)Nc1ccc(F)c(F)c1	-16.3	18.8	1.1	-2.1	8.1	-1.6	·	·
COc1cc(NC(=O)CSc2nc3[nH]c(=O)cc(O)c3s2)cc(OC)c1OC	-11.1	5.4	·	-0.7	-3.9	1.5	·	·
OC(c1cccc(OCc2ccccc2)c1)c1nnc(-c2ccccc2)o1 (stereo not drawn)	87.3*	-22.6	7.7	-5.5	1.1	2.1	91.7*	75.5*
c1ccc(Cn2c(-c3ccco3)nc3nc4ccccc4nc32)cc1	-127.3	-34.6	-59.1	-2.4	-35.7	1.9	·	·
O=C1CC(c2cccnc2)c2cc3c(cc2N1)OCCO3 (stereo not drawn)	-20.2	3.3	0.4	-3.4	6.5	1.9	·	·
CN(Cc1ccc(F)cc1)C(=O)c1cccc(S(=O)(=O)N2CCN(c3ccc(F)cc3)CC2)c1	60.3	-16.8	13.5	-4.3	20.4	-2.0	38.0	30.5
CCCCC(=O)Nc1nc(C)c(-c2csc(Nc3cc(Cl)ccc3OC)n2)s1	4.8	5.2	-2.1	-1.6	-8.3	-3.4	·	·
CN(CC(=O)Nc1cccc(F)c1)C(=O)c1ccc(N2CCCCC2)c([N+](=O)[O-])c1	52.9	-10.3	27.4	-6.5	5.1	5.5	54.4	48.7
SMILES	NR2E3 ag-1	697 NFkB inh	Gli-Sufu block	GalR3 antagonist	Jurkat NFkB inh	NR2E3 ag-2	NR2E3 ag conf	GAL4-VP16 luc
O=C(NCc1cccc(Cl)c1)c1cc(COc2ccc3ncccc3c2)on1	75.7*	-21.0	37.5	-2.8	28.9	-3.5	95.5*	79.0*
CN1C(C)(C)CC(=NO)CC1(C)C	5.7	·	2.7	-2.6	·	·	·	·
COc1ccccc1C(=O)N1CCC2CCNC2C1 (stereo not drawn)	·	·	·	-1.6	·	·	·	·
O=C(CN1C(=O)NC2(CCc3ccccc32)C1=O)NCCc1ccccc1 (stereo not drawn)	-3.7	4.8	23.1	-6.3	-8.5	2.2	·	·
Fc1ccc(C(CCCn2nnc(-c3cccnc3)n2)c2ccc(F)cc2)cc1	51.9	-4.7	17.7	-3.4	15.3	-0.3	55.1	50.9
O=C(C(=O)N1CCN(C(=O)Cc2ccccc2)CC1)c1cccc(C(F)(F)F)c1	·	·	·	-6.7	·	·	·	·
Cc1ccc(F)cc1CNC(=O)c1cc(COc2ccc3ncccc3c2)on1	79.2*	-17.4	21.1	-10.3	22.0	4.7	96.0*	85.7*
C=CCN1C(=O)c2n[nH]c(COC)c2C1c1ccc(Br)cc1 (stereo not drawn)	·	·	·	-8.2	·	·	·	·
O=C(N/N=C/c1ccc(C(F)(F)F)cc1)c1ccc(O)cc1	-41.4	-8.7	-13.7	-0.8	-20.0	1.5	·	·
CCC(c1nnnn1-c1ccc2c(c1)OCCO2)N1CCN(c2ccc(F)cc2)CC1 (stereo not drawn)	53.7	·	·	·	·	·	53.1	48.5
COc1ccc(/C=C/C(=O)c2ccc3c(c2)OCO3)cc1OC	-10.3	12.9	-6.4	-7.0	9.4	0.9	·	·
O=C(Nc1nc2cc3c(cc2s1)OCCO3)C1=COCCO1	47.4	4.1	49.1	1.5	36.6	-0.3	·	·
CSc1n[nH]c(-c2cccs2)n1	·	·	·	-5.5	·	·	·	·
O=C(CSc1nc2ccccc2c(=O)[nH]1)Nc1ccc(N2CCOCC2)c(Cl)c1	49.0	3.1	10.0	-7.1	14.5	4.9	26.7	45.9
Cc1csc2c(N3CCN(C(=S)Nc4ccc(C(F)(F)F)cc4)CC3)ncnc12	91.7*	2.7	2.5	-5.9	3.4	-2.0	96.4*	86.8*
Cc1ccc(C(=O)NNC(=S)NC(=O)c2ccc(Cl)cc2Cl)cc1	54.3	15.7	3.2	-3.4	9.0	2.1	47.6	29.3
COc1ccc(C(=O)NN(C)c2nc(-c3ccccc3)nnc2C(F)(F)F)cc1	5.7	-6.1	-16.5	-0.7	3.6	2.6	·	·
COc1ccccc1NS(=O)(=O)c1ccc(-c2cnc(C3CC3)o2)cc1	38.5	-25.5	1.6	-2.8	48.3	-2.2	·	·
